# Yeast superoxide: caloric restriction mimetics inhibiting age-related superoxide in yeast | 330,000 compounds, 0.18% hits | superoxide response (% of plate mean), % at 10 µM | S. cerevisiae aged cells, superoxide DHE fluorescence; active compounds read low;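 active = superoxide response under a set limit, about three screen SD below normal, cut at about 65% in these data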;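 note: yeast aged for seven days with compound at 30 °C before DHE staining; 100% = average MFI of all compound-treated wells on the plate with controls excluded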
# S1P3 antag-1: S1P3 (human) receptor antagonism. CHO S1P3 NFAT-BLA reporter, FRET fluorescence, antagonist mode. inhibition, % at 4.98 µM. AID 485. Q99500. 170,000 compounds, 0.27% hits;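 active = inhibition above the plate cutoff, the mean inhibition of test wells on that plate plus 3 SD, cut at about 28% in these data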;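 note: cells challenged with S1P at its EC80 of 0.8 µM; blue over green emission ratio from cleaved BLA substrate after 4 h stimulation; 0% = S1P-stimulated wells and 100% = unstimulated DMSO-only wells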
# Target sequence (Q99500 whole entry, looked up): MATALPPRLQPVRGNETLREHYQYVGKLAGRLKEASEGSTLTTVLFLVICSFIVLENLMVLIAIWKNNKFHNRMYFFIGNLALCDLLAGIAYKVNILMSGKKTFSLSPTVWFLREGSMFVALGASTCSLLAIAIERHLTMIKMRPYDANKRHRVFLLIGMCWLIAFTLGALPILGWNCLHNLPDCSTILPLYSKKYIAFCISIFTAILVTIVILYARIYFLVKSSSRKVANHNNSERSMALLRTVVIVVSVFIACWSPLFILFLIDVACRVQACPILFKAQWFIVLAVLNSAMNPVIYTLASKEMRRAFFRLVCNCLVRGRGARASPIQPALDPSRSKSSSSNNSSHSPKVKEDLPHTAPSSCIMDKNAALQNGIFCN
# T cell HTS: modulates CD8 T cell binding to vesicles; 2C CD8+ T cell-vesicle binding, flow cytometry; active compounds read low; response (vesicle binding), % at 7 µM; 330,000 compounds, 0.068% hits;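 active = response, share of CD8 T cells binding vesicles, and their 90th percentile fluorescence all below set limits, cut at about 80% in these data, passing the limit was not always enough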;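 note: values below 100% mean blocked vesicle binding to the CD8+ T cells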
#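 Assay system: 2C TCR transgenic mouse naive CD8+ T cells, MACS-purified | Read-out: CD8+ gate FL2 mean fluorescence as % of same-row positive control | Signal: High-throughput flow cytometry with anti-B7-1 and anti-CD8 staining | Timing: Binding step 1.5 h, 37 °C, antibody labelling 20 min, ice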
# S1P3 antag-2: confirmation of human S1P3 receptor antagonists | shares compounds with S1P3 antag-1 | CHO S1P3 NFAT-BLA reporter, FRET, antagonist mode | inhibition, % at 4.98 µM | 240 compounds, 30% hits;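 active = inhibition above the hit threshold that was computed for the earlier primary screen, cut at about 30% in these data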;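 note: 0% = S1P-stimulated wells and 100% = unstimulated DMSO-only wells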
# Starred values were filed as active, the others as inactive; i = inactive; . = no result shown. An excerpt weighted towards active compounds, which were near 0.41% of everything screened.
SMILES,Yeast superoxide,S1P3 antag-1,T cell HTS,others
COc1ccccc1C(=O)Nc1nc2cc3c(cc2s1)OCO3,97,-4,111,
Cc1ccc(S(=O)(=O)N2CCC(C(=O)N3CCC[C@H]3C(=O)NCC(C)C)CC2)cc1,99,.,306,
Cc1[nH]c2ccccc2c1/C=N/NC(=O)c1cccc([N+](=O)[O-])c1,101,-17,524,
Fc1ccc(CNC(=S)Nc2cccc(Cl)c2)cc1,120,28*,290,S1P3 antag-2=6
COc1ccc2[nH]c3c(N4CCc5ccccc5C4)ncnc3c2c1,113,31*,175,S1P3 antag-2=25
COc1cccc(CC(=O)Nc2nc(-c3cccnc3)cs2)c1,98,5,179,
Cc1cccc(CCNC(=O)C2CCN(S(=O)(=O)c3cccc4cccnc34)CC2)c1,102,.,239,
O=C(NCCc1nc2ccc(Cl)cc2[nH]1)C1CCC(=O)N(Cc2cccc(F)c2)C1 (stereo not given),88,.,67*,
CC(C)c1ccc(NCCC(=O)c2cccs2)cc1,113,30*,296,S1P3 antag-2=4
Cc1cc(C(C)(C)C)ccc1OCCCCN1CCCC1,100,-3,675,
CCOc1cc(C)c(S(=O)(=O)N2CCCCC2)cc1C,87,0,366,
CN1CC(=O)N2Cc3[nH]c4ccccc4c3C[C@H]2C1=O,100,.,339,
O=C(NN1C(=O)NC2(CCCCC2)C1=O)c1cccs1,88,.,167,
Cc1ccc(C)c(OC(C)C(=O)Nc2nccs2)c1 (stereo not given),92,.,276,
CC1=CC(=C(C#N)c2nc3ccccc3s2)C=C(C)N1Cc1ccco1,93,56*,.,
CCN(CC(=O)NC(C)(C)C)C(=O)CN1c2cccc3cccc(c23)S1(=O)=O,92,.,133,
COc1cccc(-n2c(SCC(=O)N3CCOCC3)nnc2-c2c[nH]c3ccccc23)c1,112,53*,743,
CC(=O)Nc1cccc(NC(=O)CSc2nnnn2C)c1,.,70*,.,
CCOC(=O)N1CCN(c2ncnc3c2[nH]c2ccc(OC)cc23)CC1,108,.,214,
CC(=O)c1ccc(N2CCN(C(=O)c3ccc(C(=O)c4ccccc4)cc3)CC2)cc1,99,.,486,
CCN(CC)S(=O)(=O)c1cc(OC)c(C)cc1C,90,-8,177,
c1ccc(CN2CCC(N3CCN(Cc4ccc5c(c4)OCO5)CC3)CC2)cc1,103,-36,206,
COc1cccc(N2C(=O)C(CC(=O)Nc3ccccc3)N(C3CCCCC3)C2=O)c1 (stereo not given),85,.,527,
O=C(Nc1ccc(F)cc1)C(Cc1ccccc1)n1cccc1 (stereo not given),96,36*,155,S1P3 antag-2=10
Nc1ccc2nc3c(=O)n(C4CCCCC4)c(=O)[nH]c3nc2c1,106,30*,382,S1P3 antag-2=13
SMILES,Yeast superoxide,S1P3 antag-1,T cell HTS,others
Cc1cc(S(=O)(=O)NCc2cccs2)ccc1-n1cnnn1,99,30*,200,S1P3 antag-2=-5
Cc1ccc2c(c1)N(C(=O)CCC(=O)NC1CCN(Cc3ccccc3)CC1)CC(C)O2 (stereo not given),105,.,i,
CN(CCc1ccccc1)C1CCCN(C(=O)Cn2cccn2)C1 (stereo not given),104,.,322,
COc1ccc(-c2nc(-c3ccccc3OC)no2)cc1OC,110,54*,423,
CC1(C)OC(=O)C(=CNCCc2ccc(O)cc2)C(=O)O1,94,28*,177,S1P3 antag-2=-19
O=C(O)C1CC(O)CN1S(=O)(=O)c1ccc2ccccc2c1 (stereo not given),101,.,993,
C[C@H](NC(N)=O)C(=O)Nc1ccc(N2CCOCC2)c(S(=O)(=O)Nc2ccc(Cl)cc2)c1,87,.,682,
NC(=O)CSc1nnc2sc3ccccc3n12,91,-22,79*,
C=CC[C@H](CC(=O)NCCO)C(=O)N[C@H](COC(=O)[C@@H](CC=C)Cc1ccc(F)cc1)Cc1ccccc1,130,.,448,
CN(c1nnc(N)s1)C1CCCCC1,101,95*,30,
COc1ccccc1NC(=O)c1ccc(NC(=O)COC(=O)C2CC2C)cc1 (stereo not given),93,-10,79,
CCN(CC)S(=O)(=O)c1cccc(C(=O)NC(C)C(c2cccs2)N2CCCC2)c1 (stereo not given),106,29*,95,S1P3 antag-2=-7
Cc1ccc(C(=O)N/C(=C\c2ccco2)C(=O)N2CCCCC2)cc1,93,.,256,
CCC(=O)NC(C)C(c1cccs1)N1CCN(c2ccccc2)CC1 (stereo not given),93,-20,216,
CC(C)(C)c1ccc(C(=O)NC(=S)NCc2cccnc2)cc1,96,1,365,
CC(C)c1ccccc1NC(=S)NCC1(N(C)C)CCCCC1,99,.,324,
CCOC(=O)CSc1nnc(-c2cccnc2)o1,106,.,169,
CCOC(=O)c1c(N)c(C#N)cn1-c1ccccc1,102,13,157,
CCn1c(SCC(=O)NC2(C#N)CCCCC2)nc2ccccc2c1=O,98,.,410,
CSc1ccc(/C=C/c2cc(=O)c3ccccc3[nH]2)cc1,97,30*,234,S1P3 antag-2=1
C[C@@H](CN1C(=O)C(=O)NC[C@@H]1C)NC(=O)CC12CC3CC(CC(C3)C1)C2,103,.,965,
Cc1ccc(C(C)C)cc1S(=O)(=O)Nc1cccnc1,107,.,179,
O=C(c1ccco1)N1CCN(C(=O)c2ccccc2OCc2ccccc2)CC1,90,.,379,
O=C(COc1ccc(-c2nnco2)cc1)Nc1cc([N+](=O)[O-])ccc1F,112,.,437,
CCOC(=O)CSc1nnc(-c2ccc(Cl)cc2Cl)o1,129,10,170,
SMILES,Yeast superoxide,S1P3 antag-1,T cell HTS,others
C/C(=N\Nc1ccc([N+](=O)[O-])cc1)c1cc2ccccc2o1,87,54*,462,S1P3 antag-2=55*
CCOC(=O)c1c(NC(=O)c2nn(CC)cc2Br)c(C#N)cn1-c1ccccc1,107,59*,278,
Cc1cc2c(cc1S(=O)(=O)NCc1ccccc1)NC(=O)CO2,99,.,395,
CCc1ccccc1NC(=O)CN1CCN(CC(=O)Nc2cc(C)ccc2OC)CC1,95,.,264,
CCCCCCCCCn1c2c(c(=N)c3c1CCC3)CCCC2,.,55*,.,S1P3 antag-2=41*
CCCCCCCCCCn1c2c(c(=N)c3c1CCC3)CCC2,124,.,384,
CC1(C)OC(=O)C(=CNCC(O)c2ccccc2)C(=O)O1 (stereo not given),88,-4,266,
COc1ccc(S(=O)(=O)N2CCN3CCCC3C2)cc1 (stereo not given),86,.,154,
COc1cc(Cl)c(C)cc1NC(=O)CN1C(=O)C2CCCCC2C1=O (stereo not given),90,.,161,
COC(=O)c1nnn(-c2ccccc2)c1N,91,-14,855,
CC(=O)N1c2ccc(S(=O)(=O)N3CCC(C(=O)Nc4cccc(C(F)(F)F)c4)CC3)cc2CC1C (stereo not given),99,.,227,

# Screening results as filed in PubChem BioAssay.
